Assay [1] relates to Staphylococcus aureus. Put plainly: Antimicrobial activity against methicillin-resistant Staphylococcus aureus CCARM 3696 by radial diffusion assay incubated with Staphylococcus aureus Culture supernatant for 1 hr. It counts as functional, organism-based.
Assay [2] has as its system Staphylococcus aureus. The assay is described as follows: Antimicrobial activity against methicillin-resistant Staphylococcus aureus CCARM 3696 by radial diffusion assay incubated with matrix metalloprotease 7 for 1 hr. The assay is classed as functional, organism-based.
For a further assay, the system named is Pseudomonas aeruginosa. Put plainly: Antimicrobial activity against multidrug-resistant Pseudomonas aeruginosa CCARM 2161 after 18 hrs by broth dilution method. It counts as functional. The conditions noted are these: CCARM 2161, 18 h. Put shortly:
(§1)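 Broth dilution per CLSI. Bacteria were grown overnight to stationary phase in Mueller-Hinton broth and diluted in fresh MHB to 2 × 10^5 CFU/ml. Stocks at 640 μg/ml in 0.01% acetic acid were 2-fold serially diluted to 10 μg/ml, and 11 μl was added to 100 μl of bacteria. After 18 h at 37°C, MIC was the lowest concentration with no visible turbidity. Run in triplicate.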
(In general: Broth dilution looks for growth in wells or tubes with falling amounts of substance.)

Assay [3] relates to Staphylococcus aureus. The assay is described as follows: Antimicrobial activity against methicillin-resistant Staphylococcus aureus CCARM 3696 after 18 hrs by broth dilution method. It counts as functional. The conditions noted are these: CCARM 3696, 18 h. Put shortly: as §1
For a further assay, the system named is Citrobacter freundii. The assay is described as follows: Antimicrobial activity against Citrobacter freundii KCTC 2359 after 18 hrs by broth dilution method. The assay is classed as functional. The conditions noted are these: KCTC 2359, 18 h. In short, it runs like this:
(§2)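 Broth microdilution following CLSI recommendations. Bacteria were grown overnight to stationary phase in Mueller-Hinton broth, then diluted in fresh MHB to 2 × 10^5 CFU/ml. Peptide or antibiotic stocks of 640 μg/ml in 0.01% acetic acid were serially 2-fold diluted to 10 μg/ml, and each was added to the bacterial suspension at 11 μl per 100 μl. Plates were incubated 18 h at 37°C. MIC was taken as the lowest concentration giving no visible turbidity, in triplicate.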

In assay [4] the test system is Staphylococcus aureus. The assay is described as follows: Antimicrobial activity against methicillin-resistant Staphylococcus aureus CCARM 3696 by radial diffusion assay incubated with Pseudomonas aeruginosa Culture supernatant for 1 hr. It counts as functional, organism-based.
In the next assay the test system is Salmonella enterica. Put plainly: Antimicrobial activity against Salmonella enterica KCTC 2930 after 18 hrs by broth dilution method. The conditions noted are these: KCTC 2930, 18 h. It counts as functional. Put shortly: as §2
For a further assay, the system named is Enterococcus faecium. Put plainly: Antimicrobial activity against vancomycin-resistant Enterococcus faecium CCARM 5028 after 18 hrs by broth dilution method. It counts as functional. The conditions noted are these: CCARM 5028, 18 h. Put shortly:
as §1

Assay [5] relates to Staphylococcus aureus. The assay is described as follows: Antimicrobial activity against methicillin-resistant Staphylococcus aureus CCARM 3696 by radial diffusion assay incubated with human wound fluid for 1 hr. It counts as functional, organism-based.
The test system of a further assay is Klebsiella oxytoca. The assay is described as follows: Antimicrobial activity against Klebsiella oxytoca KCTC 1686 after 18 hrs by broth dilution method. The assay is classed as functional. Particulars: KCTC 1686, 18 h. In short, it runs like this:
as §2

The next assay deals with Listeria monocytogenes. The assay is described as follows: Antimicrobial activity against Listeria monocytogenes KCTC 19111 after 18 hrs by broth dilution method. It counts as functional. The conditions noted are these: KCTC 19111, 18 h. Put shortly: as §2
In the next assay the test system is Micrococcus luteus. Put plainly: Antimicrobial activity against Micrococcus luteus KCTC 9341 after 18 hrs by broth dilution method. Particulars: KCTC 9341, 18 h. The assay is classed as functional. In short, it runs like this: as §2
The test system of assay [6] is Staphylococcus aureus. The assay is described as follows: Antimicrobial activity against methicillin-resistant Staphylococcus aureus CCARM 3696 by radial diffusion assay incubated with chymotrypsin for 1 hr. It counts as functional, organism-based.
The test system of the next assay is Escherichia coli. The assay is described as follows: Antimicrobial activity against Escherichia coli KCTC 1039 after 18 hrs by broth dilution method. It counts as functional. Particulars: KCTC 1039, 18 h. Put shortly: as §2
In assay [7] the test system is Staphylococcus aureus. The assay is described as follows: Antimicrobial activity against methicillin-resistant Staphylococcus aureus CCARM 3696 by radial diffusion assay incubated with human wound fluid for 4 hrs. It counts as functional, organism-based.
The test system of assay [8] is Staphylococcus aureus. The assay is described as follows: Antimicrobial activity against methicillin-resistant Staphylococcus aureus CCARM 3696 by radial diffusion assay incubated with chymotrypsin. The assay is classed as functional, organism-based.
The test system of another assay is Bacillus subtilis. The assay is described as follows: Antimicrobial activity against Bacillus subtilis KCTC 2213 after 18 hrs by broth dilution method. It counts as functional. The conditions noted are these: KCTC 2213, 18 h. Put shortly: as §2

From ChEMBL document CHEMBL1275595, “Antimicrobial activity of a halocidin-derived peptide resistant to attacks by proteases” (2010) come the findings set out here.

Converted amounts (≈) assume the structure as drawn. The source made the active and inactive calls. Bridge positions count the residues as written; N and C are the ends. Peptide text beside a SMILES is read from it. I, II: the chains in the order shown.

Regarding `CC(C)C[C@H](NC(=O)CNC(=O)[C@H](Cc1cnc[nH]1)NC(=O)[C@H](Cc1cnc[nH]1)NC(=O)[C@H](CC(C)C)NC(=O)[C@H](CC(C)C)NC(=O)[C@H](C)NC(=O)[C@H](CC(N)=O)NC(=O)[C@H](CC(C)C)NC(=O)[C@H](Cc1c[nH]c2ccccc12)NC(=O)[C@@H](N)CCCCN)C(=O)N[C@@H](CC(N)=O)C(=O)N[C@@H](CSSC[C@H](NC(=O)[C@H](CC(N)=O)NC(=O)[C@H](CC(C)C)NC(=O)CNC(=O)[C@H](Cc1cnc[nH]1)NC(=O)[C@H](Cc1cnc[nH]1)NC(=O)[C@H](CC(C)C)NC(=O)[C@H](CC(C)C)NC(=O)[C@H](C)NC(=O)[C@H](CC(N)=O)NC(=O)[C@H](CC(C)C)NC(=O)[C@H](Cc1c[nH]c2ccccc12)NC(=O)[C@@H](N)CCCCN)C(=O)N[C@@H](C)C(=O)N[C@@H](CCCCN)C(=O)NCC(=O)N[C@H](C(=O)N[C@@H](CC(C)C)C(=O)N[C@@H](C)C(N)=O)C(C)C)C(=O)N[C@@H](C)C(=O)N[C@@H](CCCCN)C(=O)NCC(=O)N[C@H](C(=O)N[C@@H](CC(C)C)C(=O)N[C@@H](C)C(N)=O)C(C)C` (I: H-KWLNALLHHGLNCAKGVLA-NH2 / II: H-KWLNALLHHGLNCAKGVLA-NH2; disulfide I:13-II:13), the outcome in the assay with Staphylococcus aureus [1], with Staphylococcus aureus [2], in the assay with Staphylococcus aureus [4], with Staphylococcus aureus [5], in the assay with Staphylococcus aureus [6] and in the assay with Staphylococcus aureus [7] was Active. For the same compound, the outcome in the assay with Staphylococcus aureus [8] was Active. Also, the MIC is 4 µg/mL (≈ 0.973 µM) in the assay with Pseudomonas aeruginosa; 4 µg/mL (≈ 0.973 µM) in the assay on Staphylococcus aureus [3]; 4 µg/mL (≈ 0.973 µM) in the assay with Citrobacter freundii; 4 µg/mL (≈ 0.973 µM) against Salmonella enterica; 2 µg/mL (≈ 0.486 µM) against Enterococcus faecium; 4 µg/mL (≈ 0.973 µM) in the assay with Klebsiella oxytoca. For the same compound, the MIC was 4 µg/mL (≈ 0.973 µM) against Listeria monocytogenes, 4 µg/mL (≈ 0.973 µM) against Micrococcus luteus, 4 µg/mL (≈ 0.973 µM) with Escherichia coli and 2 µg/mL (≈ 0.486 µM) in the assay on Bacillus subtilis.

For orientation: MIC means the smallest concentration in the dilution series that meets the test's criterion for growth inhibition. A higher MIC goes with weaker potency.
